Experimental data taken from article PMC7615481 (The Journal of biological chemistry, 2023).
“Also recorded” adds a separate entry of the source. Positions of bridges follow the written chain, without caps; N, C: chain ends. Residues, ends and D or L forms follow the SMILES beside them.

Legend:
[1] = system: mhICD chimeric GC-C receptor; format: binding; conditions: words; Fig. 2H lower panel
[2] = system: mouse GC-C variant 2; experiment: Radiolabeled ST binding to monolayers, mouse GC-C variant 2; conditions: monolayer HEK293E, Fig. 1E, three experiments
[3] = system: WT or GCD chimeric GC-C; format: binding; conditions: monolayers of HEK293E; Fig. 3E
[4] = target: T1, mouse GC-C (Mus musculus, UniProt Q3UWA6); format: cell-based
T1 sequence (Q3UWA6 20-1072): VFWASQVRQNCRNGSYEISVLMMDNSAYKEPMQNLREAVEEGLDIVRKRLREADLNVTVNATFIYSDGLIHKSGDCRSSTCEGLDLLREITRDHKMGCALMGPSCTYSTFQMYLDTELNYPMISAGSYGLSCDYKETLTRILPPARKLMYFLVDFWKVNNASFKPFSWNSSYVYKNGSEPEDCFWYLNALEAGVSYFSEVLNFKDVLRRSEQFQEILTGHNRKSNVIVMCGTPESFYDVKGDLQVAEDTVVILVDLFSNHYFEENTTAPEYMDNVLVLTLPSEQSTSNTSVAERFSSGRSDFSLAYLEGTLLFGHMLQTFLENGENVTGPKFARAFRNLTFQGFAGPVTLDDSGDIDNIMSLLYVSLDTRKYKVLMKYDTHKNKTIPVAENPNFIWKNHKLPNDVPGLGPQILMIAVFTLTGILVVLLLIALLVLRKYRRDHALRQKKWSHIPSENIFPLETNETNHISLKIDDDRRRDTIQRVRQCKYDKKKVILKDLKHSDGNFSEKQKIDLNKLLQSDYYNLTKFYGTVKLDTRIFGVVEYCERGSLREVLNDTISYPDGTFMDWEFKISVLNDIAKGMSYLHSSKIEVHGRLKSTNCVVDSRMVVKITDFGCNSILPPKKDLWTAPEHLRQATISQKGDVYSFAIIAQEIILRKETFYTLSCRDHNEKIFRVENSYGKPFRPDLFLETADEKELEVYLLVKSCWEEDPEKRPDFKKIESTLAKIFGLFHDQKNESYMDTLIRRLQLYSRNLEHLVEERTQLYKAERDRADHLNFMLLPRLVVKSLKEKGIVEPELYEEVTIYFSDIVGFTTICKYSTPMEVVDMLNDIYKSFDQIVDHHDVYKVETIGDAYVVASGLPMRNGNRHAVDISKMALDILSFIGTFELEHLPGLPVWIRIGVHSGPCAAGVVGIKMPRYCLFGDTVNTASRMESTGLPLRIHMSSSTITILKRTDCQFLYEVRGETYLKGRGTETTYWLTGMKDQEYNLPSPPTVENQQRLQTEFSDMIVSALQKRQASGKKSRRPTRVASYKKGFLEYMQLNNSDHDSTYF

[5] = system: mouse GC-C variant 1; experiment: Ligand-stimulated cGMP production in HEK293E cells, mouse GC-C variant 1; format: cell-based; conditions: 10^−6 M ST, RIA, Fig. 1D
Procedure, shortened: (§1)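 HEK293E cells expressing the mouse GC-C variant were preincubated for 30 min at 37 °C in a humidified CO₂ incubator in DMEM-HG with serum, antibiotics and 500 μM IBMX. They were then exposed to medium alone or 10⁻⁶ M ST for 30 min. Monolayers were lysed in 0.1 N HCl, and cGMP was measured by RIA and normalized to cell-surface receptor amount. Representative of three independent experiments.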

[6] = system: mouse GC-C variant 2; experiment: Ligand-stimulated cGMP production in HEK293E cells, mouse GC-C variant 2; format: cell-based; conditions: 10^−6 M ST, RIA, Fig. 1D
Procedure, shortened: as §1

[7] = system: hmCYC chimeric GC-C; format: cell-based
[8] = target: T2, human GC-C (Homo sapiens, UniProt P25092); conditions: ref [21]; cited from earlier work
T2 sequence (P25092 24-1073): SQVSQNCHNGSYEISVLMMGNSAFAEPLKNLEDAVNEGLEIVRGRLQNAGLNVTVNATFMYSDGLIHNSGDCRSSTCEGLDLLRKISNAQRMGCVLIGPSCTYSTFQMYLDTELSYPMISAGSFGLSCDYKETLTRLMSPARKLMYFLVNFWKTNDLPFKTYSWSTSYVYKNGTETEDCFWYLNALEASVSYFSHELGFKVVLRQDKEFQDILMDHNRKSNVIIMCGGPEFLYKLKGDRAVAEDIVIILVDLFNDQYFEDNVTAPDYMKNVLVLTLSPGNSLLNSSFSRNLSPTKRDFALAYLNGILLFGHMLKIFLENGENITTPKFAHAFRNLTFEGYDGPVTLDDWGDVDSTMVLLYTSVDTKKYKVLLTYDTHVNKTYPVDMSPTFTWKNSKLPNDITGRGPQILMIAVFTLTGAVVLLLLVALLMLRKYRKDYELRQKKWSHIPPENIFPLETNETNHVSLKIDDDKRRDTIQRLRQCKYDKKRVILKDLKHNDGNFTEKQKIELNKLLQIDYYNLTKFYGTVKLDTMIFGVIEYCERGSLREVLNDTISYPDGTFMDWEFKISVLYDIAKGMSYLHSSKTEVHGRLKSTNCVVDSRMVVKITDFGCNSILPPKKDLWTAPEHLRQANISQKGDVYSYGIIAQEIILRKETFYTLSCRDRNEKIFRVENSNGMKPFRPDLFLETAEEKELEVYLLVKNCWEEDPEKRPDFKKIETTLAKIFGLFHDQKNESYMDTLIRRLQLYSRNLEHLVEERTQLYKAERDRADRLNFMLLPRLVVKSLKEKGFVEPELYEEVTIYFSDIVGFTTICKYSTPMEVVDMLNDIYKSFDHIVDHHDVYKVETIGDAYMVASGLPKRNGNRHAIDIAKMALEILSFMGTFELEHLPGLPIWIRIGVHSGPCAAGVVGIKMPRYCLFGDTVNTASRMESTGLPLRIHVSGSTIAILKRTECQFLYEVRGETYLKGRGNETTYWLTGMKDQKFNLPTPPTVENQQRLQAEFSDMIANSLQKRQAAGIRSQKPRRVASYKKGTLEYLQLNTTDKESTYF

[9] = system: mice; conditions: mouse, in vivo; cited from earlier work
[10] = system: mice lacking GC-C; conditions: ref [12]; cited from earlier work
[11] = target: T2, human GC-C; experiment: In vitro GC assay, MnGTP as substrate, hGC-C; format: biochemical; conditions: 1 mM MnATP, 1 mM MnGTP; Fig. 4B
[12] = target: T1, mouse GC-C; experiment: In vitro GC assay, MnGTP as substrate, mGC-C; format: biochemical; conditions: 1 mM MnATP, 1 mM MnGTP; Fig. 4B
[13] = system: hmCYC chimeric GC-C; experiment: In vitro GC assay, MnGTP as substrate, hmCYC; format: biochemical; conditions: 1 mM MnATP, 1 mM MnGTP; Fig. 4B
[14] = target: T1, mouse GC-C; experiment: In vitro GC assay, MgGTP as substrate, with or without Lubrol, mGC-C; format: biochemical; conditions: 1 mM MgGTP, Fig. 4A
[15] = system: hmCYC chimeric GC-C; experiment: In vitro GC assay, MgGTP as substrate, Lubrol-stimulated, hmCYC; format: biochemical; conditions: 1 mM MgATP, 1 mM MgGTP, 0.1% Lubrol-PX; Fig. 4A
[16] = system: mhCYC chimeric GC-C; experiment: In vitro GC assay, MgGTP as substrate, Lubrol-stimulated, mhCYC; format: biochemical; conditions: 1 mM MgATP, 1 mM MgGTP, 0.1% Lubrol-PX; Fig. 4A
[17] = system: chimeric receptor harboring the mouse KHD; format: biochemical; conditions: 0.1% Lubrol-PX, MgGTP
[18] = target: T2, human GC-C; conditions: Mn2+ as metal ion; ref [25]; cited from earlier work
[19] = system: hGC-C; conditions: Mg2+ as metal ion cofactor, ref [25]; cited from earlier work
[20] = system: GC-CK516A; conditions: Mg2+; ref [25]; cited from earlier work
[21] = system: GC-CK516A; conditions: ref [25]; cited from earlier work
[22] = system: GC-C; conditions: in vitro; ref [38]; cited from earlier work

With CC(C)C[C@@H]1NC(=O)[C@H](CCC(=O)O)NC(=O)[C@@H]2CSSC[C@@H]3NC(=O)[C@H](C)NC(=O)[C@@H]4CCCN4C(=O)[C@H](CC(N)=O)NC(=O)[C@H](CSSC[C@H](NC(=O)[C@H](Cc4ccc(O)cc4)NC(=O)[C@H](CC(N)=O)NC(=O)[C@H](CO)NC(=O)[C@H](CO)NC(=O)[C@@H](N)CC(N)=O)C(=O)N2)NC(=O)[C@H](CSSC[C@@H](C(=O)N[C@@H](Cc2ccc(O)cc2)C(=O)O)NC(=O)CNC(=O)[C@H]([C@@H](C)O)NC3=O)NC1=O [ST] (H-NSSNYCCELCCNPACTGCY-OH; disulfide 6-11, 7-15, 10-18; N-terminus and C-terminus assumed) the “affinity to the ST peptide of the mhICD chimera” value [1] was “reduced affinity to the ST peptide”, the “ligand binding ability of variant 2” value [2] was “marked reduction in the ligand binding ability” and the “binding to ST of GCD chimeric receptors” value [3] was “determined by the ECD”. For the same molecule, the “accumulation of cGMP at saturating ST, mGC-C” value [4] was “much reduced in comparison with cells expressing hGC-C”, the “intracellular cGMP accumulation, mGC-C lower than hGC-C” value [4] was ~ 10 fold and the “cGMP levels on ST treatment, variant 1” value [5] was “significant increase in cGMP levels”. The “cGMP levels on ST treatment, variant 2” value [6] was “remained unchanged”, the “cGMP accumulation, hmCYC versus hGC-C” value [7] was “log order reduction in cGMP accumulation when compared to hGC-C” and the “affinity of plasma membrane- and endoplasmic reticulum–associated hGC-C for ST” value [8] was “comparable affinities”. The “accumulation of fluid in the gut of mice on ST treatment” value [9] was “leads to the accumulation of fluid in the gut” and the “ST-induced fluid accumulation in mice lacking GC-C” value [10] was “resistant to ST-induced fluid accumulation”.
With Nc1ncnc2c1ncn2[C@@H]1O[C@H](COP(=O)(O)OP(=O)(O)OP(=O)(O)O)[C@@H](O)[C@H]1O [ATP] the “ATP-mediated inhibition of GC activity with MnGTP, hGC-C” value [11] was “remained”, the “ATP-mediated inhibition of GC activity with MnGTP, mGC-C” value [12] was “remained; also recorded: displayed ATP-mediated inhibition of MnGTP-mediated activity” and the “ATP-mediated inhibition of MnGTP-mediated activity, hmCYC” value [13] was “displayed ATP-mediated inhibition of MnGTP-mediated activity”. The “ATP-mediated inhibition of Lubrol-stimulated GC activity, mGC-C” value ([14]; 1 mM MgATP, 0.1% Lubrol-PX) was “lost and no allosteric inhibition of guanylyl cyclase activity and no inhibition of detergent-mediated activity by ATP”, the “ATP-mediated inhibition of Lubrol-stimulated GC activity, hmCYC” value [15] was “retained” and the “ATP-mediated inhibition of Lubrol-stimulated GC activity, mhCYC” value [16] was “lost”. The “ATP inhibition of detergent-mediated activity, chimeric receptor harboring the mouse KHD” value [17] was “no inhibition of detergent-mediated activity by ATP”, the “ATP inhibition of GC activity with Mn2+” value [18] was “inhibits GC activity when Mn^2+ is the metal ion used in assays” and the “ATP inhibition of Lubrol-stimulated GC activity” value [19] was “inhibits Lubrol-stimulated GC activity”. For the same molecule, the “ATP inhibition of Lubrol-stimulated GC activity, GC-CK516A” value [20] was “inhibition is lost”, the “ATP inhibition of GC activity with Mn2+, GC-CK516A” value [21] was “inhibition is also seen” and the “ATP inhibition of MnGTP-mediated and detergent-mediated GC activity” value [22] was “inhibit in vitro MnGTP-mediated and detergent-mediated GC activity”.
With MgGTP the “GC activity of mGC-C in the presence of MgGTP” value ([14]; 4 mM free MgCl2, 37 °C 10 min, words) was “lower than that of hGC-C”.
